Bioassay records (PubChem BioAssay)
ABHD5-PLIN5 inh: ABHD5-PLIN5 interaction inhibitors, primary screen, cell lysate, split luciferase complementation, luminescence. Perilipin-5 (Homo sapiens) + 1-acylglycerol-3-phosphate O-acyltransferase ABHD5 (Homo …. Split G. princeps luciferase complementation, 4 h. inhibition, % at 4 µM. 360,000 compounds, 0.78% hits. AID 602281, 2012;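 active = inhibition above the mean inhibition across every tested compound plus 3 SD, cut at about 22% in these data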;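 also: 0% = DMSO only wells and the 100% control is not disclosed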
Target sequence (Q00G26 whole entry, looked up): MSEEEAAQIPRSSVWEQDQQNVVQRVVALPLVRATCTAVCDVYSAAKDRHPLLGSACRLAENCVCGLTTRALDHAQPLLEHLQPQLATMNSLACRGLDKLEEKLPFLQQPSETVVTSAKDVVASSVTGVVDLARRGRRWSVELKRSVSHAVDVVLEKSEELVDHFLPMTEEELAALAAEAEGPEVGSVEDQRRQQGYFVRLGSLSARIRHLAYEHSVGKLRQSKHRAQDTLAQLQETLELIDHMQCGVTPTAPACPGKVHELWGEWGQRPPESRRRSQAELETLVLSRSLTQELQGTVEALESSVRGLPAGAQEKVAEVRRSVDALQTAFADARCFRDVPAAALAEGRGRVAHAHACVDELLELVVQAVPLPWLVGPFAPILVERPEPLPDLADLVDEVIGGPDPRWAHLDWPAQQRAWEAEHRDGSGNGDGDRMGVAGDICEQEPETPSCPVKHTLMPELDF
Target sequence (Q8WTS1 whole entry, looked up): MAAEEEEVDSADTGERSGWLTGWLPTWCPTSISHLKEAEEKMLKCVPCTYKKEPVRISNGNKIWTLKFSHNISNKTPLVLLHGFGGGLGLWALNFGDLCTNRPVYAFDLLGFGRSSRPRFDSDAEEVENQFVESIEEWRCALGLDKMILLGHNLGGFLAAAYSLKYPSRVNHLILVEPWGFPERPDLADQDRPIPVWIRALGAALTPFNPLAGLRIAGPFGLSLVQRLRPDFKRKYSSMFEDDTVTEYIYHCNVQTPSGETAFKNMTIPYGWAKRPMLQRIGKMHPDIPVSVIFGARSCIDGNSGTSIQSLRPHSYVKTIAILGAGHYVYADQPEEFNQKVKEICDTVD
PfG6PD inh: PfG6PD enzyme inhibitors, primary screen, biochemical, fluorescence intensity, uHTS; inhibition, % at 20 µM; PfGluPho enzyme, NADPH resazurin-diaphorase fluorescence; 350,000 compounds, 0.78% hits;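 active = inhibition reaching at least a set limit at 20 µM in the primary screen, cut at about 59% in these data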;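 also: 0% = DMSO wells with substrate and 100% = DMSO wells lacking glucose-6-phosphate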
Granule exo inh: LAMP-1 surface exposure blockers, TALL-104 cells – cell-based, flow cytometry, MLPCN library, primary screen | 360,000 compounds, 0.66% hits | AID 651702, 2012 | inhibition, % at 10 µM | TALL-104 LAMP-1 surface exposure; cells stimulated with thapsigargin and PMA;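 active = inhibition above about 55%, limit read from the data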
HKDC1 inh: HKDC1 hexokinase inhibitors, primary screen, biochemical, fluorescence, uHTS | 340,000 compounds, 0.16% hits | AID 493160, 2011 | recombinant HKDC1, G6PDH/diaphorase resazurin coupled fluorescence | inhibition, % at 20 µM | Q2TB90;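 active = inhibition above about 35% when tested at 20 µM, limit read from the data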;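 also: plate controls were DMSO wells with enzyme for no effect and DMSO wells lacking enzyme for full effect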
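Test system: Recombinant HKDC1 (HK5) hexokinase enzyme, produced in-house | Input: HKDC1 at 5 µg/mL | Buffer or medium: Tris pH 8.0 buffer with MgCl2, Tween-20, BSA, BME | Schedule: 90 min reaction incubation at room temperature, dark | Technique: Resazurin-to-resorufin fluorescence via G6PDH and diaphorase coupling, 525/613 nm | Controls: DMSO wells with and without enzyme mix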
PfG6PD confirm: PfG6PD inhibitors, hit retest, confirmation, biochemical, fluorescence intensity, single concentration | shares compounds with PfG6PD inh | recombinant PfGluPho, NADPH-diaphorase-resazurin fluorescence | inhibition, % at 20 µM | 2,400 compounds, 34% hits | AID 504753, 2011;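 active = inhibition of at least 50% at 20 µM in any single replicate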;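 also: 0% = DMSO with substrate and 100% = DMSO lacking glucose-6-phosphate substrate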
Diaph ctr 10uM: diaphorase inhibitors and chemical oxidizers, confirmation, counter-screen for P. falciparum G6PD inhibitor project, biochemical, fluorescence intensity, 10 µM NADPH; shares compounds with PfG6PD inh; diaphorase-coupled resazurin reduction, NADPH 10 uM; inhibition, % at 20 µM; 820 compounds, 39% hits;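 active = average inhibition reaching 50% or more with the compound at 20 µM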;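 also: resorufin red fluorescence formed as diaphorase reduces resazurin using NADPH; 0% = DMSO with enzyme and 100% = DMSO without enzyme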
Diaph ctr 30uM: diaphorase inhibitors and chemical oxidizers, confirmation, counter-screen for P. falciparum G6PD inhibitor project, biochemical, fluorescence intensity, 30 µM NADPH; Diaphorase/resazurin coupled assay, resorufin fluorescence; shares compounds with PfG6PD inh; 820 compounds, 29% hits; AID 504863, 2011; inhibition, % at 20 µM;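 active = inhibition averaging 50% or more, tested at 20 µM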;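 also: 0% = DMSO with enzyme and 100% = DMSO wells lacking diaphorase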
Numbers without * were called inactive; x = not tested or not shown. The list is not random: actives were taken first. Their share in the collection is about 2.2%.

SMILES	ABHD5-PLIN5 inh	PfG6PD inh	Granule exo inh	HKDC1 inh	PfG6PD confirm	others
Cc1ccc(S(=O)(=O)Nc2ccc3c4c(cccc24)CC3)c(C)c1	-9	74*	1	0	26
O=C(CSCc1ccc(Cl)cc1)N/N=C/c1ccccc1	1	118*	0	4	93*	Diaph ctr 10uM=90*;Diaph ctr 30uM=80*
Cc1ccc(C(C(=O)NC(C)(C)C)N(Cc2cccs2)C(=O)c2ccc3c(c2)OCCO3)cc1 (configuration not stated)	-4	-17	0	13	x
COC1=C(Br)C(=O)c2nc(C)ccc2C1=O	-49	101*	98*	x	74*	Diaph ctr 10uM=46;Diaph ctr 30uM=37
Clc1ccc2nc(-c3ccc(Cl)nc3)[nH]c2c1	-6	110*	10	11	55*	Diaph ctr 10uM=71*;Diaph ctr 30uM=57*
Cc1cc(=O)n2nc(N3CCCC(C(=O)NCCCN4CC(C)CC(C)C4)C3)sc2n1 (configuration not stated)	1	-4	-1	1	x
Cc1ccc(/C=C/C(=O)N2CCN(S(=O)(=O)c3c(C)c(C)cc(C)c3C)CC2)o1	16	44	26	-3	x
CC1(C)Cc2[nH]c(=S)c(C#N)cc2CO1	1	63*	8	1	30
CCN1CCCC1CNC(=O)c1ccc2c(c1)NC(=O)/C(=C\c1ccc(C)cc1)S2 (configuration not stated)	19	117*	61*	2	104*	Diaph ctr 10uM=-12;Diaph ctr 30uM=-3
O=C(Nc1ncc([N+](=O)[O-])s1)c1ccc2c(c1)OCO2	5	126*	34	1	87*	Diaph ctr 10uM=83*;Diaph ctr 30uM=78*
Cc1ccc(N2C(=O)CC(N3CCN(c4ccc(F)cc4)CC3)C2=O)c(C)c1 (configuration not stated)	-9	3	-3	2	x
COc1ccccc1N/N=C/c1c(CO)cnc(C)c1O	5	10	-2	-5	x
COc1cccc(CNc2ccc3[nH]c(=O)[nH]c3c2)c1OCc1ccc(F)cc1	1	112*	27	23	51*	Diaph ctr 10uM=-9;Diaph ctr 30uM=-1
Cc1ccc(-n2c(N)c(C(=O)N3CCN(C)CC3)sc2=S)cc1	-14	79*	4	-15	70*	Diaph ctr 10uM=6;Diaph ctr 30uM=8
Cc1ccc(C(=O)Nc2nnc(S(=O)(=O)N3CCCCCC3)s2)cc1	0	68*	-3	-1	6
CCOC(=O)C1=C(C)N(C)C(=O)NC1c1cc2c(cc1[N+](=O)[O-])OCO2 (configuration not stated)	-17	71*	2	4	-20
O=C1N=C(N2CCN(c3ccccc3)CC2)S/C1=C/c1cccs1	4	8	-3	-2	x
COc1ccc(NC(=O)c2ccc(-c3ccccc3Cl)o2)cc1	3	65*	-2	5	13
CS(=O)(=O)N(CC(=O)N1CCCCC1)c1cccc(F)c1	-5	7	-4	-15	x
COc1ccc(-c2cn3cccc(C)c3n2)cc1F	-2	26	-15	-5	x
COc1cccc(CN(C)C(=O)Cc2c[nH]c3ccccc23)c1	0	-6	-2	2	x
COc1ccc(C(=O)NC2CC2)cc1OC1CCN(Cc2ccc(F)cc2Cl)CC1	6	-12	33	-2	x
S=c1[nH]c(-c2ccc(Cl)cc2)cs1	-13	62*	3	6	3
O=c1[nH]c2cc3c(cc2cc1CN(Cc1ccccc1)Cc1nnnn1Cc1ccco1)OCCO3	34*	76*	-2	21	-6
Cc1nc(SCC(=O)Nc2ccc3[nH]c(=O)[nH]c3c2)nc(C)c1C	-3	64*	-12	0	8
SMILES	ABHD5-PLIN5 inh	PfG6PD inh	Granule exo inh	HKDC1 inh	PfG6PD confirm	others
COc1cc(N)c2ncccc2c1SC	-14	66*	19	x	62*	Diaph ctr 10uM=-9;Diaph ctr 30uM=8
C=CCn1c2ccccc2c(=O)c2cc(C#Cc3ccccn3)ccc21	13	80*	10	-2	36
Cc1cccc(N2CCN(C(=O)C3CCC(CNS(=O)(=O)c4cccs4)CC3)CC2)c1C (configuration not stated)	8	16	22	0	x
CCS(=O)(=O)c1ncc(CO)n1CCc1ccccc1	4	0	2	-3	x
COc1ccc(-c2csc(NC(=O)CS(=O)(=O)c3ccccc3)n2)cc1	-1	68*	0	4	6
Cc1ccc(Cc2c(-c3ccc(F)cc3)nc3cc(C)ccn23)cc1	-7	71*	-2	x	-11
CC(=O)Nc1ccc(C=NNc2ccc(S(=O)(=O)Nc3ccccc3C(=O)O)cc2[N+](=O)[O-])cc1	-2	-26	0	2	x
Cc1cc(N=NC(=O)c2ccccc2O)c2ccccc2c1O	4	64*	21	-2	49*	Diaph ctr 10uM=19;Diaph ctr 30uM=21
C=CCNC(=S)NNC(=O)c1ccc([N+](=O)[O-])cc1	-2	10	6	-7	x
Cc1ccc(Nc2nnc(-c3ccc4c(c3)OCO4)o2)c(C)c1	-3	70*	1	1	39
Fc1ccccc1-c1nc2nc3ccccc3nc2n1CC1CCCO1 (configuration not stated)	-8	20	4	6	x
Oc1ccc(C[C@H]2CN([C@@H](Cc3ccccc3)CN3CCCC3CN3C(=S)NC[C@@H]3Cc3ccccc3)C(=S)N2CCc2ccccc2)cc1 (some centres not stated)	2	x	-6	x	x
Cc1nc2ccc(Nc3nc4cc(S(=O)(=O)N5CCOCC5)ccc4o3)cc2s1	2	93*	0	1	54*	Diaph ctr 10uM=19;Diaph ctr 30uM=24
O=C(COC(=O)CCC(=O)c1ccc(F)cc1)NCc1ccc(Cl)cc1	-1	-3	-11	-1	x
Cc1nn(C(C)C(=O)NCCCN(Cc2ccccc2)C(C)C)c(=O)c2c1sc1ccccc12 (configuration not stated)	3	-1	1	-4	x
CC(C)(C)c1cc(C(=S)N2CCN(CCO)CC2)cc(C(C)(C)C)c1O	-2	60*	-1	-8	11
Cc1ccccc1NC(=S)Nc1cccc2cnccc12	-17	35	-1	13	x
